The record followed here is ChEMBL document CHEMBL1157936, “Synthesis of 7-benzyl-5-(piperidin-1-yl)-6,7,8,9-tetrahydro-3H-pyrazolo[3,4-c][2,7]naphthyridin-1-ylamine and its analogs as bombesin receptor subtype-3 agonists” (Bioorg Med Chem Lett, 2010).

Series [1] concerns Rattus norvegicus. The experiment in a line: Antiobesity activity in deit-induced obese rat model assessed as suppression of acute food intake at 10 mg/kg, iv relative to control. In kind it is functional. An outline of the steps: (§1)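 Acute food intake was measured and expressed as percent suppression versus vehicle-treated rats. Melanotan-II served as the positive control.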

The subject of series [2] is Rattus norvegicus. Nature of the series: Antiobesity activity in deit-induced obese rat model assessed as suppression of acute food intake at 0.3 mg/kg, iv relative to control. In kind it is functional. An outline of the steps:
as §1

Series [3] has as its target T1, Bombesin receptor subtype-3 (Homo sapiens) (UniProt P32247).
T1 sequence (whole entry): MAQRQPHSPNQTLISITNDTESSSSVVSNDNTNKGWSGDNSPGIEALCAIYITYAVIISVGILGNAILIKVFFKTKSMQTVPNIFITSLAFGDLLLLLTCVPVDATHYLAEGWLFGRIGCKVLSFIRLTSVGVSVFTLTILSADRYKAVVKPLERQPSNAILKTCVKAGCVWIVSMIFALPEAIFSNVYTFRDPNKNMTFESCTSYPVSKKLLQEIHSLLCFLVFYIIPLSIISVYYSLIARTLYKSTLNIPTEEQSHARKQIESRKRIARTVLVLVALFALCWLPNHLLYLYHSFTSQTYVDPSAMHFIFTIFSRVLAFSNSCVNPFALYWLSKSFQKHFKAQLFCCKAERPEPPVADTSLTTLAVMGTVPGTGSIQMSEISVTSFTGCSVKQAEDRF
The experiment in a line: Agonist activity at human BRS3 expressed in HEK293AEQ cells after 10 mins by aequorin bioluminescence assay relative to dY-peptide. In kind it is functional, cell-based.

A short description of series [4]: Clearance in rat. The series is classed as ADME, organism-based. The following applies: in vivo.
In series [5] the target is T2, Bombesin receptor subtype-3 (Rattus norvegicus) (UniProt Q8K418).
T2 sequence (whole entry): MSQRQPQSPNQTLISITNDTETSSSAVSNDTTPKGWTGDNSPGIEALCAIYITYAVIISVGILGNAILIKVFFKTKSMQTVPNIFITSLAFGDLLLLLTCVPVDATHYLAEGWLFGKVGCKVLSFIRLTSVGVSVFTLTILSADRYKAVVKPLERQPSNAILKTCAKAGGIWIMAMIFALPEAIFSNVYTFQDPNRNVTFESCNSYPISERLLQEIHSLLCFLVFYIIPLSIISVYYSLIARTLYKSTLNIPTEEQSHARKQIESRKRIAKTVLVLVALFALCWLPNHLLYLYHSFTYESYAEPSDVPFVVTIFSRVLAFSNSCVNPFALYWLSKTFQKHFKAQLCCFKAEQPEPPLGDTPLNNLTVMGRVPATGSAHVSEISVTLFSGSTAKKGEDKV
The experiment in a line: Agonist activity at rat BRS3 expressed in HEK293AEQ cells after 10 mins by aequorin bioluminescence assay relative to dY-peptide. The series is classed as functional, cell-based. Further details: concentration or dose not given beside the values.

The nature of series [6]: Drug level in rat brain at 1 mg/kg, iv after 0.25 hrs. In kind it is ADME, organism-based. Further details: dose 1 mg/kg, route intravenous. The following applies: read-out: Drug uptake. Summed up: (§2)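 Rats received a single 1 mg/kg IV dose. Total drug concentration in brain and the brain/plasma ratio were measured at 0.25, 1 and 2 h post-dose.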
A short description of series [7]: Half life in rat. The series is classed as ADME, organism-based. To be noted: in vivo.
Series [8] is described as follows: Drug level in rat brain at 1 mg/kg, iv after 1 hr. To be noted: read-out: Drug uptake. Further details: dose 1 mg/kg, route intravenous. The series is classed as ADME, organism-based. An outline of the steps:
as §2

Series [9] is described as follows: Ratio of drug level in brain to plasma in rat at 1 mg/kg, iv after 0.25 hr. The series is classed as ADME, organism-based. Further details: dose 1 mg/kg, route intravenous. The following applies: brain and plasma, read-out: BPR. Summed up:
as §2

Series [10] concerns the target T3, Bombesin receptor subtype-3 (Homo sapiens, UniProt P32247).
T3 sequence (P32247 whole entry): T1 sequence (whole entry)
Nature of the series: Agonist activity at human BRS3 expressed in HEK293AEQ cells after 10 mins by aequorin bioluminescence assay. The series is classed as functional, cell-based.

Series [11] in a line: Drug level in rat brain at 1 mg/kg, iv after 2 hrs. The series is classed as ADME, organism-based. Further details: dose 1 mg/kg, route intravenous. The following applies: read-out: Drug uptake. An outline of the steps:
as §2

A short description of series [12]: Bioavailability in rat. To be noted: in vivo. In kind it is ADME, organism-based.
Series [13] can be described thus: Ratio of drug level in brain to plasma in rat at 1 mg/kg, iv after 2 hrs. Further details: dose 1 mg/kg, route intravenous. In kind it is ADME, organism-based. The following applies: brain and plasma, read-out: BPR. Summed up:
as §2

The target of series [14] is T4, Bombesin receptor subtype-3 (Rattus norvegicus, UniProt Q8K418).
T4 sequence (Q8K418 whole entry): T2 sequence (whole entry)
Nature of the series: Agonist activity at rat BRS3 expressed in HEK293AEQ cells after 10 mins by aequorin bioluminescence assay. In kind it is functional, cell-based.

The nature of series [15]: Ratio of drug level in brain to plasma in rat at 1 mg/kg, iv after 1 hr. In kind it is ADME, organism-based. Further details: dose 1 mg/kg, route intravenous. The following applies: brain and plasma, read-out: BPR. Summed up:
as §2

With `Nc1n[nH]c2nc(N3CCCCC3)c3c(c12)CCN(Cc1ccccc1)C3`, the Activity in the series on Rattus norvegicus [1] amounted to 31.6%; in the series on Rattus norvegicus [2], 43.6%; in series [3], 60%; in series [5] it was 105%. For the same molecule, the clearance – broadly, the rate of elimination divided by the concentration – in series [4] amounted to 45 mL/min/kg. Besides, the concentration at 0.25 h in series [6] worked out at 1210 nM. For the same molecule, in series [7], the half-life – broadly, the time needed for the level to fall by half in the phase considered – is 43.8 min. In addition, in [8], the concentration at 1 h was determined as 390 nM. The Kp at 0.25 h in series [9] stood at 4.4. Moreover, the EC50 (in general, the concentration at which the effect is half-maximal) in series [10] was 4.52 µM; in series [14] it was 0.38 µM. Further, the concentration at 2 h in series [11] was found to be 140 nM. For the same molecule, in [12], the bioavailability (commonly the share of a dose that reaches the circulation, judged against a reference dose that is usually intravenous) was 5.7%. In addition, in [13], the Kp at 2 h was 3.4. Also, the Kp at 1 h in series [15] was found to be 3.2.
With `Nc1n[nH]c2nc(N3CCCCC3)c3c(c12)CCNC3`, the Activity in series [3] came to 0.3%; in [5] it was 15%. In addition, the EC50 in series [10] and in series [14] was above 10 µM each time.
As for `Nc1n[nH]c2nc(Nc3ccccc3)c3c(c12)CCN(Cc1ccccc1)C3`, the Activity was 1.5% in series [3] and 60% in series [5]. The concentration giving a half-maximal response (EC50) in series [10] and in series [14] was 10 µM throughout.
With `CC(C)(C)CN1CCc2c(c(N3CCCCC3)nc3[nH]nc(N)c23)C1`, the figures for the Activity in series [3] and in series [5] were 22% and 91%, respectively. Further, the EC50 in series [10] turned out to be 10 µM; in series [14], 1.06 µM.
